Assay results of several laboratories.
Compare with care: the assays were run in different laboratories.

Structure (SMILES)	system	conditions	Tmax [h]
C[C@@]1(c2cc(NC(=O)c3ccc(C#N)cn3)ccc2F)C=CSC(N)=N1	human, plasma	oral, 1 mg, single dose	0.89
CS(=O)(=O)CCC#N	human, plasma	oral, 300 mg, single dose, fasted	1.5
C[C@@H](Nc1cc(F)cc(F)c1)c1cc(C(=O)N(C)C)cc2c(=O)cc(N3CCOCC3)oc12	human, plasma	oral, 240 mg, single dose, patients	1.75
O=C(Nc1c(Cl)cncc1Cl)c1ccc(OC(F)F)c(OCC2CC2)c1	human, plasma	oral, 0.5 mg, single dose	0.75
CC(C)n1nc(-c2ccc3oc(N)nc3c2)c2c(N)ncnc21	human, plasma	oral, 3 mg, multiple doses, once daily, patients	0.97
NS(=O)(=O)NCCNc1nonc1C(=NO)Nc1ccc(F)c(Br)c1	human, plasma	oral, 100 mg, multiple doses, twice daily, steady state, patients	2
CCc1nc2c(C)cc(N3CCN(CC(=O)N4CC(O)C4)CC3)cn2c1N(C)c1nc(-c2ccc(F)cc2)c(C#N)s1	human, plasma	oral, 600 mg, single dose, fasted, healthy volunteers	1.8
COC(=O)N[C@@H](C)CNc1nccc(-c2cn(C(C)C)nc2-c2cc(Cl)cc(NS(C)(=O)=O)c2F)n1	human, plasma	oral, 50 mg, single dose	~1.5
CO[C@@H]1[C@H](OC(=O)N2CC(CCN3CCOCC3)C2)CC[C@]2(CO2)[C@H]1[C@@]1(C)O[C@@H]1CC=C(C)C	human, plasma	subcutaneous, 1.2 mg, single dose, healthy volunteers	0.25
Cn1cc(-c2ccc(S(=O)(=O)[C@@H]3C[C@@H](C(=O)NC4(C#N)CC4)N(C(=O)C4(C(F)(F)F)CC4)C3)c(C(F)(F)F)c2)cn1	human, plasma	oral, 100 mg, single dose, fed	5
C=CC(=O)N(C)CCOc1c(N)ncnc1-c1cc(F)cc(NC(=O)c2ccc(C3CC3)cc2F)c1C	human, blood	oral, 400 mg, single dose, healthy volunteers	1.24
CCCCOC(=O)N1CCN(C(=O)[C@H](CP(=O)(O)O)NC(=O)c2cc(N3CC[C@H](OC)C3)nc(-c3ccccc3)n2)CC1	human, plasma	subcutaneous, 16 mg, single dose	0.733
CC(C)(C)OC[C@@H]1C(=O)NCCN1C(=O)C[C@H](N)Cc1cc(F)c(F)cc1F	male human, plasma	oral, 5 mg, multiple doses, steady state	2
CCc1nc(C(N)=O)c(Nc2ccc(N3CCC(N4CCN(C)CC4)CC3)c(OC)c2)nc1NC1CCOCC1	human, plasma	oral, 120 mg, multiple doses, patients	3.03
C#Cc1cccc(Nc2ncnc3cc(OCCOC)c(OCCOC)cc23)c1	human, plasma	oral, 50 mg, patients	4
O=C(O)C[C@H](O)C[C@H](O)/C=C/c1c(C2CC2)nc2ccccc2c1-c1ccc(F)cc1	human, plasma	oral, 2 mg, single dose, fed, healthy volunteers, tablet	1.13
CC(C)n1cc(C#N)c2cc(-n3cc(C(=O)O)cn3)ccc21	human, plasma	oral, 100 mg, multiple doses, once daily, steady state	2.5
CC(C)(O)c1ccccc1-c1ccc2[nH]c(/C=C/c3ccc(C(F)(F)F)cc3)nc2c1	male human, plasma	oral, 120 mg, single dose, fasted	3
COc1ccc([C@@H]2CN(C(=O)[C@@H](O)CO)C[C@@]2(C)[C@@H](C)O)cc1OC1CN(c2ccc(C)cn2)C1	human, plasma	oral, 0.5 mg, single dose, healthy volunteers	1.5
CC(C)[C@H](N)C(=O)NCCCS(=O)(=O)O	human, plasma	oral, 256.5 mg, multiple doses, twice daily, fasted	0.5
